A word on the pKd: it is the Kd on a negative log10 scale, so that one unit is a factor of ten. A higher pKd goes with a low Kd.

One assay has as its target T1, B2 bradykinin receptor (Cavia porcellus, UniProt O70526).
T1 sequence (O70526 whole entry): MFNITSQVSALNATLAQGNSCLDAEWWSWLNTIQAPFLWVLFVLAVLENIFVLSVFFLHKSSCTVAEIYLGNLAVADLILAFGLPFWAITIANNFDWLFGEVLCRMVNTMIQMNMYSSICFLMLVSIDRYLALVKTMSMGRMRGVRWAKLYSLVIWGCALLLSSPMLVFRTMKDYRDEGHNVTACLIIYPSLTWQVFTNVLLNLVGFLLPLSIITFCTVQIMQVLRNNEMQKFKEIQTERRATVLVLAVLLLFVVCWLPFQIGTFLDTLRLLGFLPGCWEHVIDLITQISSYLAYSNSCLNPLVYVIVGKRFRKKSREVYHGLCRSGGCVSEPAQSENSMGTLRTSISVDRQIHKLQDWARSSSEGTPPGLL
As to the kind of experiment: Antagonistic activity against Bradykinin receptor B2 of guinea pig ileum longitudinal smooth muscle. In short, it runs like this:
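Guinea pig ileum longitudinal muscle-myenteric plexus strips in oxygenated (95% O2/5% CO2) Krebs with indomethacin, guanethidine (3 μM each), chlorpheniramine, atropine (1 μM each). Cumulative BK curves with thiorphan, bestatin, captopril (1 μM each); antagonist given 15 min before repeat curve at 1–10 μM. Contraction read-out; pA2 (dose ratio 2), mean ± SE of 4–15 experiments.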

Another assay deals with T2, B1 bradykinin receptor (Rattus norvegicus, UniProt P97583).
T2 sequence (P97583 whole entry): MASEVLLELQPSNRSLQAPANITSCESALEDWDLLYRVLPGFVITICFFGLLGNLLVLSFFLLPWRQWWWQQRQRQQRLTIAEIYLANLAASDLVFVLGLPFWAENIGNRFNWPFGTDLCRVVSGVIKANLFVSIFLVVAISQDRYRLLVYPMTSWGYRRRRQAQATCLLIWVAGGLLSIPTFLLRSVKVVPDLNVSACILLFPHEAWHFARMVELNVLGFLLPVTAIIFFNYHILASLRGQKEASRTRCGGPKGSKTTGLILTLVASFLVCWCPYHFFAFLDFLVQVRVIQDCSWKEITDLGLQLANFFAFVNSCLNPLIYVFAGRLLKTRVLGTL
As to the kind of experiment: Antagonistic activity against Bradykinin receptor B1 of rat ileum longitudinal smooth muscle. The method, boiled down: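 Rat ileum longitudinal muscle-myenteric plexus strips in oxygenated (95% O2/5% CO2) Krebs with indomethacin, guanethidine (3 μM each), chlorpheniramine, atropine (1 μM each). Cumulative desArg9-BK curves with thiorphan, bestatin, captopril (1 μM each); antagonist given 15 min before repeat curve at 1–10 μM. Contraction read-out; pA2 (dose ratio 2), mean ± SE of 4–15 experiments.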

pKd: −log10 of the molar value.

On to `N=C(N)NCCC[C@@H](N)C(=O)N[C@@H](CCCNC(=N)N)C(=O)N1CCC[C@H]1C(=O)N1CC(O)C[C@H]1C(=O)NCC(=O)N[C@H](C(=O)N[C@@H](CO)C(=O)N[C@@H](C(=O)N1C(C(=O)N[C@H](CCCNC(=N)N)C(=O)O)C[C@@H]2CCCC[C@@H]21)C1Cc2ccccc2C1)C1Cc2ccccc2C1` (some centres undefined) [B-9430], for which the results for the pKd on B2 bradykinin receptor and at B1 bradykinin receptor were 8.20 and 7.70, respectively.
With `N=C(N)NCCC[C@H](NC(=O)[C@H](CCCCN)NC(=O)[C@@H](N)CCCCN)C(=O)N1CCC[C@H]1C(=O)N1CC(O)C[C@H]1C(=O)NCC(=O)N[C@H](C(=O)N[C@@H](CO)C(=O)N[C@@H](C(=O)N1C(C(=O)O)C[C@@H]2CCCC[C@@H]21)C1Cc2ccccc2C1)C1Cc2ccccc2C1` (some centres undefined) [B-9858], the negative-log Kd (pKd) at B2 bradykinin receptor is 5.50; at B1 bradykinin receptor, 8.10.
